In ChEMBL document CHEMBL1142433, “Synthesis and pharmacological characterization at glutamate receptors of the four enantiopure isomers of tricholomic acid” (J Med Chem, 2008):

What was measured:
Glutamate NMDA receptor = experiment: Displacement of [3H]CGP-39653 from NMDA receptor in rat cortical membrane; assay type: cell membranes
Summary of the method: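 NMDA receptor binding on rat cortical membranes prepared by the Ransom and Stec method, with [3H]CGP39653 as radioligand. Ki in µM reported as mean [pKi ± SEM] of at least three individual experiments.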

[1] = target: Metabotropic glutamate receptor 4 (Rattus norvegicus, UniProt P31423); experiment: Activity at rat cloned mGluR4 expressed in CHO cells assessed as effect on cAMP accumulation; assay type: functional, cell-based
Summary of the method: (§1)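 Second-messenger functional assay on rat mGluR1a (group I), mGluR2 (group II) and mGluR4 (group III) expressed in CHO cells. EC50 in µM with pEC50, reported as mean [pEC50 ± SEM] of at least three independent experiments.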

[2] = Displacement of [3H]AMPA from AMPA receptor in rat cortical membrane; assay type: cell membranes
Summary of the method: (§2)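 Competition binding on rat cortical membranes prepared by the Ransom and Stec method, using [3H]AMPA (AMPA receptors) or [3H]KA (kainate receptors). IC50 in µM reported as mean [pIC50 ± SEM] of at least three individual experiments.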

[3] = Displacement of [3H]KA from kainate receptor in rat cortical membrane; assay type: cell membranes; summary of the method: as §2
[4] = target: Metabotropic glutamate receptor 1 (Rattus norvegicus, UniProt P23385); experiment: Activity at rat cloned mGluR1a expressed in CHO cells assessed as effect on cAMP accumulation; assay type: functional, cell-based; summary of the method: as §1
Chain of Metabotropic glutamate receptor 1 (P23385 whole entry): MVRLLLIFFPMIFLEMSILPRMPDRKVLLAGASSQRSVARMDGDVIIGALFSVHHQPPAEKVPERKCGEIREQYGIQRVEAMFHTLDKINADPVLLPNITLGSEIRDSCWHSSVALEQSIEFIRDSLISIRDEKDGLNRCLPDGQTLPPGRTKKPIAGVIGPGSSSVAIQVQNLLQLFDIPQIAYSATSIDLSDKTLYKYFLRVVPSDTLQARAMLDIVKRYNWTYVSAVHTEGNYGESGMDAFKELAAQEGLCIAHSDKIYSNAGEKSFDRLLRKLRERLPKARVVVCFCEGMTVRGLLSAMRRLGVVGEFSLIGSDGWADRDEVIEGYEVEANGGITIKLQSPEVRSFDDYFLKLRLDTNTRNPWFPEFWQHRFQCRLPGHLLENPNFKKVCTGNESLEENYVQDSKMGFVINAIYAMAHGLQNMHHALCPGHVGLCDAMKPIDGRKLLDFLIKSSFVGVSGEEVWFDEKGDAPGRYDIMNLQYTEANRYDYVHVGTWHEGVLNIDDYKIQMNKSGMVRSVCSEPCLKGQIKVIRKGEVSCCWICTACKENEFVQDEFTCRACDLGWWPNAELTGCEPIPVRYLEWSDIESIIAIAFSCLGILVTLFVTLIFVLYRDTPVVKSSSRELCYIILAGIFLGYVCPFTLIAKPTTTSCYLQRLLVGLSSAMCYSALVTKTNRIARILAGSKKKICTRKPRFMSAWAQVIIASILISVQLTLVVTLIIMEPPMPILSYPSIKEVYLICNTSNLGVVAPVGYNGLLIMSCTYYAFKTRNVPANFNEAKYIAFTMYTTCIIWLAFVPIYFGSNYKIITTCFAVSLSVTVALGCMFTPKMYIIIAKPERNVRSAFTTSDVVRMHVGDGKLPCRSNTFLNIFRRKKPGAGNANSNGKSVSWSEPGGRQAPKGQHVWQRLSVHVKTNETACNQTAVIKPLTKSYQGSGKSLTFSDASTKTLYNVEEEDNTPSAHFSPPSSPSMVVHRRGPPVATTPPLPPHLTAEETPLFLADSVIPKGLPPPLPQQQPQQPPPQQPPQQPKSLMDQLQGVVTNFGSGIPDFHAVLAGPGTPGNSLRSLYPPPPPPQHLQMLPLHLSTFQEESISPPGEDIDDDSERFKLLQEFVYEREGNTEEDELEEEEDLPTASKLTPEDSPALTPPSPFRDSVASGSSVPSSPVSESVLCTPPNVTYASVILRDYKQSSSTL

[5] = target: Metabotropic glutamate receptor 2 (Rattus norvegicus, UniProt P31421); experiment: Activity at rat cloned mGluR2 expressed in CHO cells assessed as effect on cAMP accumulation; assay type: functional, cell-based; summary of the method: as §1
Glutamate receptor 2 = Glutamate receptor 2 (Rattus norvegicus, UniProt P19491); experiment: Activity at rat cloned iGluR2 expressed in human HEK293 cells by calcium imaging assay; assay type: cell-based
Glutamate receptor 1 = Glutamate receptor 1 (Rattus norvegicus, UniProt P19490); experiment: Activity at rat cloned iGluR1 expressed in human HEK293 cells by calcium imaging assay; assay type: cell-based
Chain of Glutamate receptor 1 (P19490 whole entry): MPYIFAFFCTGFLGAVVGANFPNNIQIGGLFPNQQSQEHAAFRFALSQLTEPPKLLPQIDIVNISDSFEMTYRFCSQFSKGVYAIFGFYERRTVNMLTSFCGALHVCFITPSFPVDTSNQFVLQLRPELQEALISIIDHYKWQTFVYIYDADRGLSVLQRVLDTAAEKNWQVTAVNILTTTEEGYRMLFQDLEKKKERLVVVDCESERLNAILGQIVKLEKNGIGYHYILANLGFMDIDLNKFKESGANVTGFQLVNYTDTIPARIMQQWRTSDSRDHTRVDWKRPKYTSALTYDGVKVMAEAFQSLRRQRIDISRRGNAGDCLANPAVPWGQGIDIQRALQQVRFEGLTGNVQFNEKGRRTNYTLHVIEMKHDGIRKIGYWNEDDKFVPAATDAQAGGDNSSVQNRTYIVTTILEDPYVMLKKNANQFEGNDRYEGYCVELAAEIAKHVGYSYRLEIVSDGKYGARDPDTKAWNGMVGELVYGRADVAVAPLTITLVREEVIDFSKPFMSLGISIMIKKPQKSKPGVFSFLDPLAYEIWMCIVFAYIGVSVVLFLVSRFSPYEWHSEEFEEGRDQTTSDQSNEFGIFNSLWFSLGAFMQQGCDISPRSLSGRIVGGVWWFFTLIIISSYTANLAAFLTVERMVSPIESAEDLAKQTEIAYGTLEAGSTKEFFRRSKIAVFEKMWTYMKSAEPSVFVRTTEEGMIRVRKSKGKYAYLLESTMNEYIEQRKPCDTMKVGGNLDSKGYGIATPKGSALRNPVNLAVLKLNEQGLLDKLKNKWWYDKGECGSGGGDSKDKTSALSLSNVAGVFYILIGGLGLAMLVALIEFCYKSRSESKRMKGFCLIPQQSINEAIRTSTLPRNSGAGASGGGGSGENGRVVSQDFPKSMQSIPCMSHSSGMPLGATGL
Summary of the method: (§3)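 Rat iGluR1–6 subtypes cloned and expressed in HEK cells: iGluR2, iGluR5 and iGluR6 as the Q forms; iGluR1–4 marked with subscript "i". Receptor activation was read by Fluo-4 calcium imaging.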

[6] = target: Glutamate receptor ionotropic, kainate 2 (Rattus norvegicus, UniProt P42260); experiment: Activity at rat cloned iGluR6 expressed in human HEK293 cells by calcium imaging assay; assay type: cell-based; summary of the method: as §3
Chain of Glutamate receptor ionotropic, kainate 2 (P42260 whole entry): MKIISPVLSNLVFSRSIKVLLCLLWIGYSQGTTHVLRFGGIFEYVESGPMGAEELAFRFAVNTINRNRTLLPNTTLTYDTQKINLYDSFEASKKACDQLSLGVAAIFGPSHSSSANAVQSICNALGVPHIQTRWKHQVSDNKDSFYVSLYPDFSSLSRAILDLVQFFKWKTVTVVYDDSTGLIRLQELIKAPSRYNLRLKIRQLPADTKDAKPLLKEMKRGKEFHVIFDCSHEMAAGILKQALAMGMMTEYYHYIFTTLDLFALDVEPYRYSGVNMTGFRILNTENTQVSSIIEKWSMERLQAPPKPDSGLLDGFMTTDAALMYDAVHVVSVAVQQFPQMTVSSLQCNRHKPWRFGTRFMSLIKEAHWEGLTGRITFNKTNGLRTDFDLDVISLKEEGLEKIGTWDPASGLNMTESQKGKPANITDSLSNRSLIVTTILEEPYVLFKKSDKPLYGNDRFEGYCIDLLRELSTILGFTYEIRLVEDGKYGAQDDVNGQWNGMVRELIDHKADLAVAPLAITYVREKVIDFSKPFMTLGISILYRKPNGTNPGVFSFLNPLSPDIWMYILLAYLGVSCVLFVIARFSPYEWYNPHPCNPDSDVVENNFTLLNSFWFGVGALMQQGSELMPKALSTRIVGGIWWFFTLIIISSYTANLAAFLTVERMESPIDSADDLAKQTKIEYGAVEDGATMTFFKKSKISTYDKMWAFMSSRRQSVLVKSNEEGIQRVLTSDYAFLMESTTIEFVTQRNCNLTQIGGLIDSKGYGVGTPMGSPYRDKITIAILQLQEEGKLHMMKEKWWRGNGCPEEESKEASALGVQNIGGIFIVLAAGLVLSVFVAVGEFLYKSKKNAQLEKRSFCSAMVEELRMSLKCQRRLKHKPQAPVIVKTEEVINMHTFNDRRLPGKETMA

Glutamate receptor 3 = Glutamate receptor 3 (Rattus norvegicus, UniProt P19492); experiment: Activity at rat cloned iGluR3 expressed in human HEK293 cells by calcium imaging assay; assay type: cell-based; summary of the method: as §3
Chain of Glutamate receptor 3 (P19492 whole entry): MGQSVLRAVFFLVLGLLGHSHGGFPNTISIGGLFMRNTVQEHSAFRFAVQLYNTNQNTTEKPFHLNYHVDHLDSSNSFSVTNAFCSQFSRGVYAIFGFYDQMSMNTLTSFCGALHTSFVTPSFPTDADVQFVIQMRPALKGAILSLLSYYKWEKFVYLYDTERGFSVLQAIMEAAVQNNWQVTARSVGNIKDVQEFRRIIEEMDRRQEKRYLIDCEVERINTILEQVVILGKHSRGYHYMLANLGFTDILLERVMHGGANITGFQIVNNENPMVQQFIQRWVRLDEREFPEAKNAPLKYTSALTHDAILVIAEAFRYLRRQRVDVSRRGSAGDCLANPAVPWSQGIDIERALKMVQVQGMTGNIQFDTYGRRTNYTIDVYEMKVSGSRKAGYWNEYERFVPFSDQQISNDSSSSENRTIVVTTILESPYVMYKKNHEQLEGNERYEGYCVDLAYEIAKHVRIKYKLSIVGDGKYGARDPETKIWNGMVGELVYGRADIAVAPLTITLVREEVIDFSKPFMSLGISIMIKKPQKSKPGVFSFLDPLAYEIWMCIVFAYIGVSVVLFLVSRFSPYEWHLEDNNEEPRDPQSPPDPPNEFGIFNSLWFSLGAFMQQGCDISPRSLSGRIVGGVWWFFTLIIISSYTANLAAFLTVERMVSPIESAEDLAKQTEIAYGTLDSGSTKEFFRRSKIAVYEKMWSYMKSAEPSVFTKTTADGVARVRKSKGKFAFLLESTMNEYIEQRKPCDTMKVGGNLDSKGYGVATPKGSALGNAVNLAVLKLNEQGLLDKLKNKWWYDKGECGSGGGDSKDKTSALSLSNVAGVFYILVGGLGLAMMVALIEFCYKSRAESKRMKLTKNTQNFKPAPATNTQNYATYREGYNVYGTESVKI

[7] = target: Glutamate receptor ionotropic, kainate 1 (Rattus norvegicus, UniProt P22756); experiment: Activity at rat cloned iGluR5 expressed in human HEK293 cells by calcium imaging assay; assay type: cell-based
Chain of Glutamate receptor ionotropic, kainate 1 (P22756 whole entry): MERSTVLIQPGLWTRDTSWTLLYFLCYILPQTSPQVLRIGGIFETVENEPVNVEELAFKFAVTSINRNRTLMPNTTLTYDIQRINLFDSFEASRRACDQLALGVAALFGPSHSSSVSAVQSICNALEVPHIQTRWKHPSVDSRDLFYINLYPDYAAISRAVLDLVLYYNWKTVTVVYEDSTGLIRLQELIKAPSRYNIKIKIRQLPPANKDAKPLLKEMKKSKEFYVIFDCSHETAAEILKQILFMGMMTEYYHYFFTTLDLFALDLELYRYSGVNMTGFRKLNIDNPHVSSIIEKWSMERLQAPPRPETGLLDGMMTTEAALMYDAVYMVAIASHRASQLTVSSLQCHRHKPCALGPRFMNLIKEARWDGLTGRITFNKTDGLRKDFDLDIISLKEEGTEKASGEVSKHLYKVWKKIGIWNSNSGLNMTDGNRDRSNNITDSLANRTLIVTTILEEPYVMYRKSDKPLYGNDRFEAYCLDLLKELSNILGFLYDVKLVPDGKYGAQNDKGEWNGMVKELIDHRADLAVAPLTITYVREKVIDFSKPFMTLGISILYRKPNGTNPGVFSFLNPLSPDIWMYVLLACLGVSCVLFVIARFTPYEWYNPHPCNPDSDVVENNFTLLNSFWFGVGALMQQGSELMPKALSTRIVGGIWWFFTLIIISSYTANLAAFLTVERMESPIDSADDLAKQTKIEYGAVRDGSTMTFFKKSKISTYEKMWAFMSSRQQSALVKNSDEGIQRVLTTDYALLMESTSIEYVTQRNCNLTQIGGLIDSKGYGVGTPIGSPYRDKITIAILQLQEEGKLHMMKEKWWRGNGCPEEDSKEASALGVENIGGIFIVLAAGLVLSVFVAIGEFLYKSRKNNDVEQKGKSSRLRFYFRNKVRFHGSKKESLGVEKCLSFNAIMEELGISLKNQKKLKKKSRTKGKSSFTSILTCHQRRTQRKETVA

Glutamate receptor 4 = Glutamate receptor 4 (Rattus norvegicus, UniProt P19493); experiment: Activity at rat cloned iGluR4 expressed in human HEK293 cells by calcium imaging assay; assay type: cell-based; summary of the method: as §3
[8] = target: Glutamate receptor ionotropic, kainate 1 (Rattus norvegicus) (UniProt P22756); experiment: Activity at rat cloned iGluR5 expressed in human HEK293 cells by calcium imaging assay relative to L-glutamate; assay type: cell-based; set-up: concentration or dose not given beside the values; summary of the method: as §3
Chain of Glutamate receptor ionotropic, kainate 1 (Rattus norvegicus) (P22756 whole entry): as above

[9] = target: Glutamate receptor 2 (Rattus norvegicus) (UniProt P19491); experiment: Activity at rat cloned iGluR2 expressed in human HEK293 cells by calcium imaging assay relative to L-glutamate; assay type: cell-based; set-up: concentration or dose not given beside the values; summary of the method: as §3
[10] = target: Glutamate receptor 1 (Rattus norvegicus) (UniProt P19490); experiment: Activity at rat cloned iGluR1 expressed in human HEK293 cells by calcium imaging assay relative to L-glutamate; assay type: cell-based; set-up: concentration or dose not given beside the values; summary of the method: as §3
Chain of Glutamate receptor 1 (Rattus norvegicus) (P19490 whole entry): as the sequence (P19490 whole entry) above

[11] = target: Glutamate receptor ionotropic, kainate 2 (Rattus norvegicus) (UniProt P42260); experiment: Activity at rat cloned iGluR6 expressed in human HEK293 cells by calcium imaging assay relative to L-glutamate; assay type: cell-based; set-up: concentration or dose not given beside the values; summary of the method: as §3
Chain of Glutamate receptor ionotropic, kainate 2 (Rattus norvegicus) (P42260 whole entry): as the sequence (P42260 whole entry) above

[12] = target: Glutamate receptor 3 (Rattus norvegicus) (UniProt P19492); experiment: Activity at rat cloned iGluR3 expressed in human HEK293 cells by calcium imaging assay relative to L-glutamate; assay type: cell-based; set-up: concentration or dose not given beside the values; summary of the method: as §3
Chain of Glutamate receptor 3 (Rattus norvegicus) (P19492 whole entry): as the sequence (P19492 whole entry) above

[13] = target: Glutamate receptor 4 (Rattus norvegicus) (UniProt P19493); experiment: Activity at rat cloned iGluR4 expressed in human HEK293 cells by calcium imaging assay relative to L-glutamate; assay type: cell-based; set-up: concentration or dose not given beside the values; summary of the method: as §3

Compound	EC50 [1] [µM]	IC50 [2] [µM]	Log IC50 [2]	IC50 [3] [µM]	Log IC50 [3]	EC50 ([4]; read-out: EC50) [µM]	EC50 [5] [µM]	EC50 (Glutamate receptor 2) [µM]	EC50 (Glutamate receptor 1) [µM]	EC50 [6] [µM]	EC50 (Glutamate receptor 3; read-out: EC50) [µM]	EC50 [7] [µM]	EC50 (Glutamate receptor 4) [µM]	Ki (Glutamate NMDA receptor) [µM]	Activity [8] [%]	Activity [9] [%]	Activity [10] [%]	Activity [11] [%]	Activity [12] [%]	Activity [13] [%]	further results
NC(C(=O)O)C1CC(O)=NO1 (racemic; form 1) [TRICHOLOMIC ACID]	> 1000	1.1	-5.86	0.76	-6.14	790	> 1000														IC50 (Glutamate NMDA receptor): 1.5 µM
N[C@H](C(=O)O)c1cc(=O)[nH]o1 [IBOTENIC ACID]	> 1000					43		> 1000	> 1000	> 1000	> 1000	> 1000	> 1000								
NC(C(=O)O)C1CC(O)=NO1 (racemic; form 2) [TRICHOLOMIC ACID]		19	-4.73	6	-5.22	110	100														IC50 (Glutamate NMDA receptor): 73 µM; EC50 ([4]; read-out: Log EC50 (converted)): 79.4 µM
N[C@@H](C(=O)O)[C@H]1CC(O)=NO1	> 1000	> 100		> 100		> 1000	> 1000	> 1000	> 1000	> 1000	> 1000	> 1000	> 1000	0.67	10	13	15	11	10	9	Log Ki (Glutamate NMDA receptor): -6.19
N[C@@H](C(=O)O)[C@@H]1CC(O)=NO1	> 1000	12	-4.92	11	-4.95	> 1000	> 1000	> 1000	> 1000	> 1000	> 1000	> 1000	> 1000	75	8	14	13	15	10	7	
N[C@H](C(=O)O)[C@H]1CC(O)=NO1	> 1000	> 100		36	-4.45	82	84	> 1000	> 1000	> 1000	> 1000	> 1000	> 1000	95	12	20	35	11	23	90	Log Ki (Glutamate NMDA receptor): -4.03
N[C@H](C(=O)O)[C@@H]1CC(O)=NO1	> 1000	0.95	-6.02	0.29	-6.55	610	> 1000	480	120	82	170	280	30	41	91	74	90	91	88	91	EC50 (Glutamate receptor 3; read-out: Log EC50 (converted)): 155 µM
N[C@H](C(=O)O)c1cc(O)no1 [IBOTENIC ACID]		> 100		22	-4.66										8	2	6	96	1	32	
